High-throughput results deposited in PubChem by Johns Hopkins Ion Channel Center.
RGS4 act: RGS4 potentiators or activators, primary screen, cell-based, HEK293 M3R inducible RGS4, calcium flux; carbachol calcium flux Fluo4; stronger effect = lower value; actives 0.92% (n = 310,000); B-score at 10 µM;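 active = B-score of the integrated calcium signal more than 4 SD below the library mean, with starting fluorescence not abnormally high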;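 also: negative B-score means reduced calcium response which marks RGS4 activation or potentiation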
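Material: Inducible-RGS4 HEK293 cells carrying M3 receptor; also added: carbachol at ECmax as muscarinic agonist stimulus; incubation: compound preincubation 20 min at room temperature before agonist; signal: Fluo4-AM (2 µM) calcium-flux fluorescence, kinetic read; measure: integrated calcium ratio converted to B score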
RGS4 block: RGS4 inhibitors, primary screen, cell-based, HEK293 M3R inducible RGS4, calcium flux | actives 0.45% (n = 310,000) | Regulator of G-protein signaling 4 (Homo sapiens), P49798 | B-score at 10 µM | AID 463165, 2010 | Fluo-4 calcium flux; stronger effect = higher value; triggered by carbachol at its EC20;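 active = B-score, a plate-corrected calcium signal, over three deviations above library mean, with baseline fluorescence within five deviations of library mean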;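 also: RGS4 expression induced by doxycycline in cells with stable M3 receptor; B-score is computed from the integrated fluorescence ratio over baseline after carbachol; higher B-score means a larger calcium signal and so more RGS4 inhibition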
Target sequence (P49798 whole entry, looked up): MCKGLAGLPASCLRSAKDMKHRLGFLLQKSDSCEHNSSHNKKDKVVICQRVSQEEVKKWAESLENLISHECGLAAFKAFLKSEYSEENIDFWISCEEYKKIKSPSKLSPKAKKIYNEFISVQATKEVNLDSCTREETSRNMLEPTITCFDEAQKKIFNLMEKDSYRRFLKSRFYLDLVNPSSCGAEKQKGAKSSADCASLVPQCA
MrgX1 agonist: agonists of human MrgX1 receptor, primary screen, HEK293 cells, Fluo-4 calcium flux | actives 0.44% (n = 310,000) | AID 588627, 2011 | Fluo-4 calcium fluorescence, agonist mode; stronger effect = higher value | B-score at 10 µM;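 active = calcium response B-score plate-corrected fluorescence ratio at least 3 library SD, with starting fluorescence B-score inside 5 SD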
Target sequence (Q96LB2 whole entry, looked up): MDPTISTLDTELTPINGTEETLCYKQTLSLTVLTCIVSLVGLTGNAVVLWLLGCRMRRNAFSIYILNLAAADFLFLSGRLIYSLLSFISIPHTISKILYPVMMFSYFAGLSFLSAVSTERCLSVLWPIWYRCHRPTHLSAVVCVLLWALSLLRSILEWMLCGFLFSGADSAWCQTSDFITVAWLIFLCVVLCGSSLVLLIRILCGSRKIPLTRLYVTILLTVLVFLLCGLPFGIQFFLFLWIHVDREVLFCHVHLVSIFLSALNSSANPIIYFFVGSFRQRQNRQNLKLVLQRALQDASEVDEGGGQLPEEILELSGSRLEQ
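Test system: Stable human MrgX1 HEK293 cell line | Schedule: Overnight plating before 1 h dye loading | Read-out basis: Baseline-normalised fluorescence change ratio, B-scored | Detection: Kinetic calcium dye fluorescence, Fluo-4 NW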
MrgX1 antag: antagonists of human MrgX1 receptor, primary screen, HEK293 cells, Fluo-4 calcium flux | BAM8-22 antagonism; stronger effect = lower value | Mas-related G-protein coupled receptor member X1 (Homo sapiens), Q96LB2 | actives 1.3% (n = 310,000) | B-score at 10 µM;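 active = calcium-response B-score plate-corrected more than 3 library SD below zero, starting fluorescence within 5 deviations, no agonist response on first addition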;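 also: peak minus trough fluorescence over baseline after final BAM8-22 challenge near maximal dose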
MrgX1 PAM: positive allosteric modulators of MrgX1, primary screen, HEK293 cells, Fluo-4 calcium flux. Mas-related G-protein coupled receptor member X1 (Homo sapiens), Q96LB2. FDSS; stronger effect = higher value. B-score at 10 µM. actives 0.63% (n = 310,000). AID 588675, 2011;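 active = plate-corrected calcium response at least 3 library SD above typical, normal starting fluorescence, not activating the receptor alone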;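 also: compound read alongside a low EC10 to EC30 dose of BAM8-22 agonist; peak minus trough fluorescence over baseline measured at the second addition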
RGS4 act valid: reduced carbachol calcium response, RGS4-induced M3R cells, confirmation, RGS4 activator project, cell-based, HEK293 M3R/RGS4 inducible, calcium flux, duplicate; shares compounds with RGS4 act; carbachol calcium flux Fluo4; inhibition, % at 10 µM; actives 89% (n = 1,100); AID 602282, 2012;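 active = inhibition above 3 SD of the buffer control wells, cut at about 41% in these data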;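 also: signal is the integrated peak-minus-minimum Fluo4 fluorescence over baseline ratio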
M3R Ca counter: counter-screen for RGS4 activators: effect in non-induced cells. inhibition, % at 10 µM. shares compounds with RGS4 act. HEK293 M3R non-induced RGS4, Fluo4 calcium flux; after carbachol challenge at its EC90. actives 82% (n = 1,100);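 active = inhibition exceeding 3 SD of buffer-only control wells, cut at about 26% in these data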;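 also: percent drop in integrated peak-minus-baseline over baseline Fluo4 ratio after carbachol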
* = called active by the depositor; i = inactive; . = not tested or not shown. Only some compounds are listed: those with a hit (about 3.5% of all), similar ones and a draw of the others.

SMILES	RGS4 act	RGS4 block	MrgX1 agonist	MrgX1 antag	MrgX1 PAM	RGS4 act valid	M3R Ca counter
COc1cc(NC(=O)c2cc3ccccc3cc2OC)ccc1NC(=O)c1cccs1	-9.1*	i	i	i	i	76*	0
c1ccc(COc2ccc(OCCCN3CCCC3)cc2)cc1	-11*	i	i	i	i	94*	57*
CC(C)OCCCN(C)C1CCN(S(=O)(=O)c2ccc(-c3cc(C(F)(F)F)no3)s2)CC1	-7.7*	i	i	i	i	49*	84*
COc1ccc(C(=O)NCC(=O)OCC(=O)N2CCCc3ccccc32)cc1	i	i	i	i	i	.	.
CC(C)C1Oc2ccccc2C(=O)N(CC(=O)c2ccc3c(c2)OCCO3)C1=O (stereo not given)	-7.8*	i	i	i	i	0	0
CNCC/C=C1/c2ccccc2CSc2ccccc21	-8.6*	i	i	i	i	92*	86*
O=C(O)c1ccc2nc(-c3ccccc3)c(-c3ccccc3)nc2c1	i	i	i	i	i	.	.
COc1cccc(COC(=O)C2CCN(C(=O)c3ccc(F)cc3)CC2)c1OC	i	i	i	i	i	.	.
CN1CCCC(C#CC(O)(c2ccccc2)c2ccccc2)C1 (stereo not given)	-11*	i	i	i	i	94*	92*
CN1CCN(C2Cc3cc(Cl)ccc3Sc3cc(F)ccc32)CC1 (stereo not given)	-8*	i	i	i	i	93*	95*
CCOC(=O)C1=C(C)OC(N)=C(C#N)C1c1cc2c(cc1Br)OCO2 (stereo not given)	-8.7*	i	i	i	i	90*	65*
CC(C)N(CC(O)COc1ccc(CC(N)=O)cc1)CC(O)COc1ccc(CC(N)=O)cc1 (stereo not given)	i	i	i	i	i	.	.
Cc1nc2ccccc2c2c1C(=O)NC2=O	i	i	i	i	i	.	.
Cc1ccc(C(=O)NCC#N)cc1	i	i	i	i	i	.	.
CCCCn1c(N)c(N(CCOC)C(=O)C2CC(=O)N(Cc3ccc(C)cc3)C2)c(=O)[nH]c1=O (stereo not given)	i	i	i	i	i	.	.
CCOC(=O)N1CCC2(CC1)NCCc1c2[nH]c2ccccc12	i	i	i	i	i	.	.
COC(=O)C1CCN(c2nc3ccccc3nc2C(C#N)C(=O)OCC(C)C)CC1 (stereo not given)	-7.9*	i	i	i	i	91*	75*
CC(CN1CCCCC1)OC(=O)c1ccc2c(c1)OCCO2 (stereo not given)	-11*	i	i	i	i	68*	33*
CC1(C)Cc2c(C#N)c(N3CCOCC3)nc(-c3ccccc3)c2CO1	i	i	i	i	i	.	.
Cc1ccc(Cc2nnc(SCC(=O)Nc3ccccc3Cl)[nH]c2=O)cc1	i	i	i	i	i	.	.
COC(=O)N/N=C/c1c(C)c(C(=O)c2ccc(F)cc2)n2ccccc12	i	i	i	i	i	.	.
Cc1cc(C)c2c(CN3CCN(Cc4ccccc4)CC3)cc(=O)oc2c1	i	i	i	i	i	.	.
Cc1ccc(C)c(NC(=O)CCN2CCN(CCO)CC2)c1	i	i	i	i	i	.	.
COc1ccc(OS(=O)(=O)c2c(C)noc2C)cc1	-9.3*	i	i	i	i	84*	41*
CN1CCN(Cc2cccc(Oc3ccc(Cl)cc3)c2)CC1	-12*	i	i	i	i	90*	38*
SMILES	RGS4 act	RGS4 block	MrgX1 agonist	MrgX1 antag	MrgX1 PAM	RGS4 act valid	M3R Ca counter
COC(=O)c1ccc(NC(=S)Nc2ccccc2)cc1	i	i	i	i	i	.	.
CCn1c(Cc2ccccc2)nnc1SC(C)C(=O)NC1CC1 (stereo not given)	i	i	i	i	i	.	.
COc1ccc(-c2cc(C(=O)N3CCN(c4ccccc4F)CC3)c3ccccc3n2)c(OC)c1	-8.4*	i	i	i	i	56*	0
CCOC(=O)c1sc(Nc2nc3c(OC)cccc3s2)nc1C	-7.8*	i	i	i	i	93*	79*
COc1ccc(C(=O)Cn2nnc(-c3cccs3)n2)cc1	i	i	i	i	i	.	.
CCCCCCCCCn1c2c(c(=N)c3c1CCC3)CCCC2	-11*	i	.	.	.	92*	95*
O=C(CSc1nc(=O)n(CCN2CCOCC2)c2c1CCC2)Nc1ccc(OC(F)(F)F)cc1	i	i	i	i	i	.	.
Cc1ccn(S(=O)(=O)c2ccc(C(C)(C)C)cc2)n1	-7.8*	i	i	i	i	92*	26*
COc1cccc(N2CCN(C3CC(=O)N(c4ccc(F)c(Cl)c4)C3=O)CC2)c1 (stereo not given)	i	i	i	i	i	.	.
COc1cccc(/C=C/C(=O)NCc2cn3cc(Cl)ccc3n2)c1	i	i	i	i	i	.	.
O=C(CNc1ccccc1)c1ccc([N+](=O)[O-])cc1	-11*	i	i	i	i	76*	84*
COc1c(C)cc(Br)cc1C(=O)Nc1cccc(-c2nc3ncccc3o2)c1	-8.3*	i	i	i	i	94*	74*
CSc1ccc(CN(C)C(=O)c2cccc(S(=O)(=O)N3CCN(Cc4ccccc4)CC3)c2)cc1	i	i	i	i	i	.	.
CCc1cccc(C)c1NC(=O)C1CCCN1C(=O)NCc1ccccc1 (stereo not given)	i	i	i	i	i	.	.
CCCCn1c(SCC(=O)N2CCOCC2)nnc1-c1ccoc1C	i	i	i	i	i	.	.
O=C(Nc1nc2ccc(S(=O)(=O)N3CCCC3)cc2s1)c1ccco1	-7.6*	i	i	i	i	0	0
O=Cc1cn(CC(O)Cn2cc(C=O)c3ccccc32)c2ccccc12	i	i	i	i	i	.	.
